Active and inactive are the calls of the source. No cut-off for these calls is given here.
Tested on: Influenza A virus
Assay: Antiviral activity against Influenza A virus H5N1 pseudovirus harboring IAV (A/Thailand/Kan353/2004(H5N1))-HA/IAV (A/Thailand/Kan353/2004(H5N1))-NA/HIV core plasmids infected in MDCK cells assessed as pseudovirus neutralization incubated for 30 mins with virus followed by viral infection and measured after 48 hrs by luciferase reporter gene assay
Type: functional, organism-based
In short: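 Pseudovirus incubated with varying compound concentrations for 30 min at 37 °C, then added to MDCK cells for 48 h. Lysates read for luciferase activity; VSV-G pseudovirus run as control.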

Structure (SMILES): CC/C=C1/C=CC(=O)[C@@H](O)[C@]12C(=O)N(OC)[C@@](C)(OC)[C@@H]2O
- Activity: inactive

Reference: ChEMBL document CHEMBL4382263, “Spirostaphylotrichin X from a Marine-Derived Fungus as an Anti-influenza Agent Targeting RNA Polymerase PB2” (J Nat Prod, 2018)
